Screening results as filed in PubChem BioAssay.
MLLE-PAM2 inh – blocks PAM2 peptide binding to the PABP1 MLLE domain. inhibition, % at 20 µM. GST-MLLE / FITC-PAM2 fluorescence polarization. actives 0.36% (n = 360,000). P11940. AID 588489; in the data active = inhibition above about 35%, passing the limit was not always enough
HCV NS3 hel inh – blocks Hepatitis C virus NS3 helicase unwinding; inhibition, % at 10.9 µM; actives 0.56% (n = 290,000); NS3 helicase DNA unwinding, Cy5 molecular beacon fluorescence; AID 1800;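 active = inhibition above the mean of all tested compounds plus 3 SD, set per campaign, cut at about 35% in these data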
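Measured by: Cy5 fluorescence, 0 and 60 min reads / Assay system: NS3 helicase fragment of HCV / Control set: low DMSO, high thioflavine S at 110 µM / Times: 1 h reaction at 25 °C, ATP-initiated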
DNA FID counter-1 – displaces DNA intercalator in HCV helicase counter-screen; AID 1845; inhibition, % at 7.9 µM; DNA fluorescent intercalator displacement, fluorescence; actives 0.17% (n = 290,000);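 also: higher means more ethidium bromide displaced from hairpin DNA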
eIF4H FP inh – inhibitors of RNA binding by human eIF4H. Q15056. eIF4H fluorescence polarization binding assay. inhibition, % at 35 µM. actives 0.94% (n = 290,000). AID 2012; call rule not given here;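 also: calls also rest on retests at 20 µM and on dose response follow-up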
PABP polyA inh – PABP-poly(A) binding inhibition | AID 2014 | inhibition, % at 35 µM | PABP-poly(A) RNA binding, fluorescence polarization | actives 1% (n = 290,000) | P11940; call rule not given here;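 also: calls also rest on retests at 20 µM and on dose response follow-up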
core dimer inh – blocks dimerization of HCV core protein; TR-FRET GST/Flag-core106 dimerization, 1536-well; inhibition, % at 5 µM; actives 0.33% (n = 300,000);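 active = inhibition above the mean of all tested compounds plus 3 SD, set per screening campaign, cut at about 45% in these data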
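Test system: GST/Flag-tagged HCV core106 proteins; Medium: KF-containing HEPES buffer, pH 7.45, DTT, CHAPS, BSA; Times: compound-protein-antibody incubation 4 h at 22.5 °C; Detection: TR-FRET 671 and 617 nm emission; Benchmarks: wells lacking GST-core106 and wells with excess unlabelled core106.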
NS3 helicase cf – confirmation of Hepatitis C virus NS3 helicase inhibitors; AID 1943; shares compounds with HCV NS3 hel inh; actives 31% (n = 1,600); NS3 helicase DNA unwinding, Cy5 molecular beacon fluorescence; inhibition, % at 10.9 µM;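 active = inhibition above the mean of all tested compounds plus 3 SD, cutoff set per campaign, cut at about 36% in these data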
DNA FID counter-2 – counter-screen for HCV NS3 helicase inhibitors: DNA intercalator displacement; shares compounds with HCV NS3 hel inh; DNA fluorescent intercalator displacement, fluorescence; inhibition, % at 7.9 µM; actives 4% (n = 1,600); AID 1945;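 also: higher means more displacement of ethidium bromide from the DNA hairpin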
Each line names hits and unclear results; the compound was inactive in the other large screens (follow-up assays come after a bar, where shown). Only some compounds are listed: those with a hit (about 2% of all), similar ones and a draw of the others. Rule as the data show it, unless noted: active = inhibition above about 37%; inactive = the rest.

CCCNC(=O)OC[C@H]1O[C@H](CCO/N=C/C[C@@H]2C=C[C@H](OC(C)=O)[C@@H](COC(C)=O)O2)C=C[C@@H]1Oc1ccc(OC)cc1	none (no result: MLLE-PAM2 inh)
CC(C)NC(=S)N/N=C1\CCCCc2ccccc21	none
O=C(Nc1nc2c(Cl)c(Cl)ccc2s1)C1CC1	HCV NS3 hel inh 41.5 | NS3 helicase cf inactive | DNA FID counter-2 inactive
CC(=O)NCCc1nc2cc(NS(=O)(=O)c3ccc(Cl)cc3)ccc2n1C	HCV NS3 hel inh 36.7 | NS3 helicase cf inactive | DNA FID counter-2 inactive
CC1(C)CC(=O)C2=C(C1)OC1=C(C(=O)CC(C)(C)C1)C2c1cc([N+](=O)[O-])cc([N+](=O)[O-])c1O	HCV NS3 hel inh 43 | NS3 helicase cf 78 | DNA FID counter-2 inactive
Cc1ccccc1CN1CCCC(C(=O)Nc2ccccc2Oc2cccnc2)C1 (stereo unspecified)	none
CCOc1ccc(OCCCCN(C)C)cc1	HCV NS3 hel inh 49 | NS3 helicase cf inactive | DNA FID counter-2 inactive
Cc1ccc(C)c(NC(=O)c2cc(C)nc3ccccc23)c1	HCV NS3 hel inh 54.8 | NS3 helicase cf inactive | DNA FID counter-2 inactive
CCCCn1c(N)c(N(CCC(C)C)C(=O)c2cc(-c3ccco3)nc3ccccc23)c(=O)[nH]c1=O	HCV NS3 hel inh 41, eIF4H FP inh 60, PABP polyA inh 20, core dimer inh 49 | NS3 helicase cf inactive | DNA FID counter-2 inactive
CCOCc1nnc(NC(=O)C2CC(=O)N(C3CCCC3)C2)s1 (stereo unspecified)	none
CCCNC(=O)C(CC)NC(=O)c1cccc([N+](=O)[O-])c1 (stereo unspecified)	none (no result: HCV NS3 hel inh, DNA FID counter-1, eIF4H FP inh, PABP polyA inh, core dimer inh)
Cc1cn(CC2COC(C)(C)O2)c(=O)[nH]c1=O (stereo unspecified)	HCV NS3 hel inh 37.9 | NS3 helicase cf inactive | DNA FID counter-2 inactive
Cn1c(=S)[nH]c2sc3c(c2c1=O)CCC(C(C)(C)C)C3 (stereo unspecified)	HCV NS3 hel inh 43 | NS3 helicase cf inactive | DNA FID counter-2 inactive
O=C(O)c1cc(N=Nc2c(O)ccc3ccccc23)cc(C(=O)O)c1	none (no result: core dimer inh)
CC(C)c1ccc(SCc2noc(C(=O)NCC3CCCO3)c2C(=O)O)cc1 (stereo unspecified)	HCV NS3 hel inh 41.4 | NS3 helicase cf inactive | DNA FID counter-2 inactive
Cc1ccc(N=C2NC(=O)/C(=C/C=C/c3ccco3)S2)cc1	HCV NS3 hel inh 114.4, eIF4H FP inh 76.5, PABP polyA inh 21.6, core dimer inh 59.2 | NS3 helicase cf inactive | DNA FID counter-2 inactive
C=CCc1c(C)nc(SCc2nc3ccccc3c(=O)[nH]2)[nH]c1=O	none
O=c1c(C(c2ccc(Cl)cc2)c2c(O)nc3n(c2=O)CCS3)c(O)nc2n1CCS2	HCV NS3 hel inh 47 | NS3 helicase cf inactive | DNA FID counter-2 inactive
O=C1NC(=Nc2ccccc2)S/C1=C\c1ccccc1	HCV NS3 hel inh 39.7 | NS3 helicase cf inactive | DNA FID counter-2 inactive
CCC(C)c1ccc(NC(=O)Nc2cnccn2)cc1 (stereo unspecified)	none
CCn1c(=O)c2c(nc(SCC(=O)NC3CCCC3)n2C)n(C)c1=O	none
CC(=O)c1sc(C(=O)O)c(-c2ccco2)c1-c1ccco1	HCV NS3 hel inh 52.0 | NS3 helicase cf inactive | DNA FID counter-2 39.0
COc1cc(/C=N/NC(N)=O)ccc1OCC(=O)N1C(C)CCCC1C (stereo unspecified)	none
Cc1ncc(CN2CCCC(C(=O)Nc3ccc(-c4cccc(F)c4)cc3)C2)n1C (stereo unspecified)	none
O=C(Nc1nnc(SCC(=O)N2CCCCC2)s1)c1c(F)cccc1F	none
CCCC(=O)N1CCCC(c2cc(C(=O)Nc3ccccc3)no2)C1 (stereo unspecified)	none (no result: HCV NS3 hel inh, DNA FID counter-1, eIF4H FP inh, PABP polyA inh, core dimer inh)
C#CCOCCOCCOCCNc1nc(N2CCN(C(=O)[C@H](CCC(=O)O)n3cc(C(N)Cc4ccc(O)cc4)nn3)CC2)nc(N2CCN(C(=O)[C@H](CCCCN)n3cc(C(N)[C@H](C)CC)nn3)CC2)n1 (stereo partly specified)	none (no result: MLLE-PAM2 inh, HCV NS3 hel inh, DNA FID counter-1, core dimer inh)
CCCN(CCC)CCCNC(=S)Nc1ccc2nc(N3CCN(CC)CC3)cc(C)c2c1	none
